# From PubChem BioAssay
# Hits are enriched below; roughly 2.4% of the tested compounds scored in any of these assays.
# NadD block: inhibitors of S. aureus NadD, primary screen, biochemical, colorimetric, uHTS; inhibition, % at 20 µM; Nicotinate-nucleotide adenylyltransferase NadD (Staphylococcus aureus N315); purified NadD enzyme, colorimetric absorbance read-out; AID 602399, 2012; 0.78% of 360,000 active; in the data active means inhibition above about 26%
# STEP inh: STEP phosphatase inhibitors, primary screen, biochemical, fluorescence intensity, uHTS; Tyrosine-protein phosphatase non-receptor type 5 (Homo sapiens), P54829; recombinant STEP, OMFP fluorogenic substrate; inhibition, % at 20 µM; 0.25% of 360,000 active; AID 588621, 2011;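 active means inhibition at 20 µM, scaled per plate between control wells, above about 37%, limit read from the data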;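 further: 0% = DMSO with enzyme and substrate and 100% = substrate only without enzyme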
#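 Assay system: isolated STEP enzyme. Buffer or medium: pH 6.0 Bis-Tris with DTT and Tween 20. Also added: fluorogenic phosphatase substrate OMFP at 25 µM final. Dosing: 20 µM, 1% DMSO. Timing: 20 min reaction, room temperature, in the dark. Measured by: fluorescence intensity, excitation 480 nm, emission 540 nm. Evaluation: normalized % inhibition.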
# Scp-1 inhibitor: Scp-1 phosphatase inhibitors, primary screen, biochemical, colorimetric, uHTS; Recombinant Scp1, phosphopeptide, malachite green phosphate absorbance; 0.88% of 340,000 active; inhibition, % at 20 µM; AID 493091, 2011; Carboxy-terminal domain RNA polymerase II polypeptide A small phosphatase 1 (Homo …;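 active means inhibition above about 50% at 20 µM, limit read from the data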;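 further: plate controls were DMSO wells with enzyme for no effect and wells lacking enzyme for full effect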
# Target sequence (Q9GZU7 76-261 limits assumed): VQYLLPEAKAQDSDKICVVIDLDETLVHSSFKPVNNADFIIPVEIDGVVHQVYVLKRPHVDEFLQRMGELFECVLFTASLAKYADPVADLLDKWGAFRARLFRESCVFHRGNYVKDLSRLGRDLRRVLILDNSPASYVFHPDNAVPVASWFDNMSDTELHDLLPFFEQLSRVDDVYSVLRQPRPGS
#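 Times: enzyme reaction 45 min at room temperature, colour 5 min, stabilisation 30 min. Material: SCP-1 catalytic fragment, aa 76-261. Medium: Acidic Tris acetate buffer with magnesium and detergent. Signal: colorimetric free-phosphate detection, absorbance 630 nm. Read-out basis: % inhibition of SCP-1 phosphate liberation. Reagent: Phosphorylated 17-residue peptide substrate.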
# LMPTP inh: LMPTP phosphatase inhibitors, primary screen, biochemical, fluorescence intensity, uHTS | recombinant LMPTP-A, OMFP fluorogenic substrate | inhibition, % at 20 µM | 0.22% of 360,000 active | AID 651560, 2012;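 active means compounds that cut the enzyme signal by at least half of the control window in the single-dose screen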;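 further: plate controls were DMSO wells with enzyme plus substrate for no effect and substrate without enzyme for full effect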
# Target sequence (P24666 whole entry, looked up): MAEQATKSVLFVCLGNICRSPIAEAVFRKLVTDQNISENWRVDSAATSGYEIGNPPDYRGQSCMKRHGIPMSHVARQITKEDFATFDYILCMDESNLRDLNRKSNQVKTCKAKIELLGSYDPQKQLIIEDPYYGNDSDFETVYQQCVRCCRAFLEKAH
#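 Buffer or medium: Bis-Tris pH 6.0, DTT, detergent; Assay system: LMPTP-A enzyme; Quantity: 0.625 nM enzyme; Detection: endpoint fluorescence intensity; Times: 50 min dark incubation at room temperature; Controls: substrate-only low control, DMSO enzyme-plus-substrate high control; Doses: single 20 µM dose; Read-out: percent inhibition versus substrate-only and uninhibited controls; Reagent: 400 µM OMFP.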
# DNMT1 inh: human DNMT1 methyltransferase inhibitors, primary screen, biochemical, molecular beacon, fluorescence, HinP1I cleavage, uHTS. DNA (cytosine-5)-methyltransferase 1 (Homo sapiens), P26358. inhibition (reported as % activation of signal), % at 10 µM. 0.83% of 360,000 active; in the data active means inhibition above about 50%
# SUMO1 PPI mod: modulators of SUMO1 protein-protein interactions, primary screen, biochemical, uHTS; Small ubiquitin-related modifier 1 (Homo sapiens), P63165; SUMO1 binding to a labelled peptide, TR-FRET, 1 h; inhibition, % at 20 µM; 0.33% of 360,000 active; AID 602429, 2012; in the data active means inhibition above about 37%
# Target sequence (P63165 whole entry, looked up): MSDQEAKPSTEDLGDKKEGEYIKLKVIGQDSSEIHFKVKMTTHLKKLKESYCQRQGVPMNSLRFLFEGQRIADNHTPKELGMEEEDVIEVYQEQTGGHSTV
# Scp1 confirm: Scp-1 phosphatase inhibitors, retest, confirmation, biochemical, colorimetric, single concentration; shares compounds with Scp-1 inhibitor; recombinant SCP-1 catalytic domain, phosphate release, malachite green absorbance; inhibition, % at 20 µM; 61% of 2,500 active; AID 540281, 2011;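 further: plate controls were DMSO with enzyme for no effect and buffer wells lacking enzyme for full effect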
# MG interference: colorimetric readout interference by compounds, confirmation, artefact control for Scp-1 inhibitor project, biochemical, single concentration; apparent inhibition (interference), % at 20 µM; AID 540313, 2011; Colorimetric interference counterscreen, malachite green absorbance 630 nm; 2,500 tested, under 10 active; shares compounds with Scp-1 inhibitor;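 further: compounds added after enzyme reaction finished so only phosphate colour detection is probed; plate controls were DMSO wells with completed Scp-1 reaction for no effect and substrate wells lacking enzyme for full effect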
# Scp-1 Tm shift: Scp-1 binding by thermal shift, confirmation, orthogonal assay for Scp-1 inhibitor project, biophysical, differential scanning fluorimetry. shares compounds with Scp-1 inhibitor. Recombinant SCP1, Sypro Orange thermal shift Tm. thermal shift relative to vanadate control, % at 40 µM. 25% of 1,500 active. AID 540329, 2011;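 active means substances whose mean melting-temperature shift, as a percentage of the reference inhibitor's shift, reaches about 5.3%, limit read from the data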;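 further: 0% = Tm of DMSO wells and 100% = Tm with sodium orthovanadate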
# DNMT1 inh conf: DNMT1 methyltransferase inhibitor retest, confirmation, biochemical, molecular beacon, fluorescence, single concentration. shares compounds with DNMT1 inh. DNMT1 molecular beacon HinP1I cleavage. inhibition, % at 10 µM. 8% of 2,300 active. AID 602385, 2012;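 active means average inhibition of at least 30% in the single-concentration confirmation test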
# Beacon interf: beacon fluorescence artifact counter-screen; AID 602387; activation (fluorescence interference), % at 10 µM; shares compounds with DNMT1 inh; DNMT1 molecular beacon spectral interference counterscreen, fluorescence 485/520; 1% of 2,300 active;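 active means activation of at least 30% at 10 µM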;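 further: DNMT1 catalytic domain with a HinP1I cleavage step and a FAM/dabcyl DNA beacon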
# Numbers without * were called inactive; x = not tested or not shown.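 How the source made its calls, unless noted: active means inhibition of at least 30% at 20 µM; inactive means the rest.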
SMILES,NadD block,STEP inh,Scp-1 inhibitor,LMPTP inh,DNMT1 inh,SUMO1 PPI mod,Scp1 confirm,MG interference,Scp-1 Tm shift,DNMT1 inh conf,Beacon interf
O=C(CCS(=O)(=O)c1ccc(Br)cc1)NCCc1ccccc1,-4,6,88*,1,84*,13,62*,-16,-25,11,3
NS(=O)(=O)c1ccc(CCNC(=O)CCS(=O)(=O)c2ccc(Br)cc2)cc1,-10,6,96*,0,87*,75*,66*,-16,-25,4,3
O=c1[nH]n2c(=O)c3c([nH]c2c1N=Nc1cccc(Cl)c1)CCC3,21,14,78*,46,94*,8,59*,-16,27*,5,-1
CC(=O)c1c(C)oc(C)c1CSCc1ccc(C(=O)O)o1,-1,11,65*,19,78*,8,56*,-15,-2,6,3
CC1(C)C2CCC1(C)C(OC(=O)c1ccccc1C(=O)O)C2 (stereo unspecified),-5,1,-12,-1,3,4,x,x,x,x,x
O=C(O)C1CC(=O)N(c2ccc3c(c2)OCCO3)C1 (stereo unspecified),1,18,75*,2,63*,6,55*,-11,-14,4,8
Cc1ccc(-n2c(-c3ccccc3)c[n+]3c2CCc2ccccc2-3)c(C)c1,2,-2,9,0,0,2,x,x,x,x,x
COCCN1C(=O)C(=O)/C(=C(/O)c2cccc(OC)c2)C1c1ccco1 (stereo unspecified),1,3,57*,-1,75*,1,56*,-3,3,7,4
O=C(CCS(=O)(=O)c1ccc(Br)cc1)N1CCCCCC1,-10,3,79*,0,100*,43*,66*,-15,-4,7,3
Cn1cccc1CC(=O)N/N=C/C=C/c1ccco1,25,2,69*,43,96*,19,40*,-11,3,5,1
O=c1[nH]n2c(=O)c3c([nH]c2c1N=Nc1cccc(C(F)(F)F)c1)CCCC3,27,8,0,2,5,15,x,x,x,x,x
Cc1cccn2c(=O)c3cc(C#N)c(=NC(=O)c4ccco4)n(Cc4ccco4)c3nc12,16,22,76*,46,61*,7,36*,-8,10.0*,0,3
COC(=O)c1cc(C(=O)OC)cc(-n2c(C)cc(C=O)c2C)c1,8,-4,-6,0,-2,2,x,x,x,x,x
Cc1cc(C=O)c(C)n1-c1cc(C(=O)O)cc(C(=O)O)c1,0,12,55*,0,89*,3,52*,-18,-16,13,24
O=C1CN(C(=O)CSc2nnc(-c3ccccc3)n2Cc2ccc3c(c2)OCO3)c2ccccc2N1,7,4,-5,1,-2,2,x,x,x,x,x
CCn1nnc(NC(=O)CSc2ccc(Cl)cc2)n1,13,-1,51*,6,66*,4,72*,-6,3,5,2
CCCNC(=O)NC(=O)CSc1nc(C)cs1,8,-2,-4,2,2,-9,x,x,x,x,x
N#C/C(=C/c1ccc(OC(=O)c2ccc(Br)s2)cc1)c1nc2ccccc2[nH]1,24,27,96*,32,85*,8,80*,-4,-5,3,-6
CCc1cccc(NC(=O)CCS(=O)(=O)c2ccc(Br)cc2)c1,-9,10,86*,2,88*,38,65*,-21,-14,9,4
CCCCn1nnc(NC(=O)Cc2ccc(Cl)cc2)n1,-2,-1,20,-3,1,-7,x,x,x,x,x
CCOc1ccc(CCNC(=O)CCS(=O)(=O)c2ccc(Br)cc2)cc1OCC,-1,-1,-10,-1,-4,-2,x,x,x,x,x
Cc1ccc(S(=O)(=O)CCC(=O)Nc2cccc(C)c2)cc1,-4,-3,-4,-3,-2,1,x,x,x,x,x
COc1cc(NC(C)=O)c2ncccc2c1NC(C)=O,-5,-1,-11,0,-1,1,x,x,x,x,x
CSCC[C@H](NS(=O)(=O)c1ccc(C(C)=O)cc1)c1nnc2ccccn12,-2,55*,61*,3,55*,0,64*,-4,-13,6,0
O=C(COC(=O)c1cccc(S(=O)(=O)N2CCN(c3ccccc3)CC2)c1)NCc1ccco1,13,12,66*,9,68*,5,58*,-19,4,7,3
Cc1cccn2c(=O)c3cc(C#N)c(=NC(=O)c4cccs4)n(CC(C)C)c3nc12,14,-2,-10,0,3,-15,x,x,x,x,x
CC(=O)Nc1ccc(N(C(=O)c2ccco2)C(C(=O)NC2CCCC2)c2cccs2)cc1 (stereo unspecified),-7,-3,2,-1,2,2,x,x,x,x,x
NC(=O)COC(=O)c1cccc(S(=O)(=O)N2CCN(c3ccccc3)CC2)c1,5,1,6,-1,2,2,x,x,x,x,x
O=C(CCNS(=O)(=O)c1ccc(Br)cc1)NCCc1ccccc1,-1,0,-5,-1,-1,-1,x,x,x,x,x
